Publication PMC9060504 (Proceedings of the National Academy of Sciences of the …, 2022)
Each block holds one compound with its values, some of them ahead of it.

How the values were obtained:
[1] = biological target: T1, STIM1 together with Orai3 (Homo sapiens, UniProt Q9BRQ5); settings: cited from earlier work
[2] = biological target: STIM1 and Orai1 (CRAC channel) (Homo sapiens, UniProt Q96D31); experiment: Whole-cell patch-clamp CRAC current in HEK293 cells expressing STIM1 and Orai1; format: cell-based
Sequence of STIM1 and Orai1 (CRAC channel) (Q96D31 whole entry): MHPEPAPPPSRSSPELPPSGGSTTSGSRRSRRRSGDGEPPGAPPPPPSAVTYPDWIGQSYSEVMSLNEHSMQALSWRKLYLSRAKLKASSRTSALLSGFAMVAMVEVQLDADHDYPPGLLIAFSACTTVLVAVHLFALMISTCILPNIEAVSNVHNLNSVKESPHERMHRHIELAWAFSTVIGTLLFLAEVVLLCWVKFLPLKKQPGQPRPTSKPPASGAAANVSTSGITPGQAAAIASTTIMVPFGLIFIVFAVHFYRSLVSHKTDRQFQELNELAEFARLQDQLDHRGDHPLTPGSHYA
Sequence of STIM1 and Orai1 (CRAC channel) (Q13586 23-685 partner): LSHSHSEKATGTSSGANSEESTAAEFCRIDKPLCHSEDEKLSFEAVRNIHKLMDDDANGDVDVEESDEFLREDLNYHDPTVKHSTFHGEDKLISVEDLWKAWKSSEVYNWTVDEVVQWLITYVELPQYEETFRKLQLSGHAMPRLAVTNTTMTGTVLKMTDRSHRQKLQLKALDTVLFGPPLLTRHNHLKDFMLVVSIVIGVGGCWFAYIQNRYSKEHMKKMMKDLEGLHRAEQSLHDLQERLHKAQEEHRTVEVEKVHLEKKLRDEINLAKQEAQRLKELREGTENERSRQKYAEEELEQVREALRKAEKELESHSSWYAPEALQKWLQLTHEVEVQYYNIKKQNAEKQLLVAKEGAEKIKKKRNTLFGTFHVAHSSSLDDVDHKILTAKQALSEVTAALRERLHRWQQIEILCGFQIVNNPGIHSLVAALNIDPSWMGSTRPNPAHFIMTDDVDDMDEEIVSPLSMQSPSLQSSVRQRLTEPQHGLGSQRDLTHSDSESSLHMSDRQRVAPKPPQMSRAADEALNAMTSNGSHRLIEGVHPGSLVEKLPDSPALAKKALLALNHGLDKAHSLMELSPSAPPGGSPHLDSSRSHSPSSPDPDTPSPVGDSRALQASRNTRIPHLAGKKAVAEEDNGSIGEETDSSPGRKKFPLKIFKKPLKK

[3] = biological target: STIM1 together with Orai2 (Homo sapiens, UniProt Q96SN7); experiment: Whole-cell patch-clamp CRAC current in cells coexpressing STIM1 and Orai2; format: cell-based
Sequence of STIM1 together with Orai2 (Q96SN7 whole entry): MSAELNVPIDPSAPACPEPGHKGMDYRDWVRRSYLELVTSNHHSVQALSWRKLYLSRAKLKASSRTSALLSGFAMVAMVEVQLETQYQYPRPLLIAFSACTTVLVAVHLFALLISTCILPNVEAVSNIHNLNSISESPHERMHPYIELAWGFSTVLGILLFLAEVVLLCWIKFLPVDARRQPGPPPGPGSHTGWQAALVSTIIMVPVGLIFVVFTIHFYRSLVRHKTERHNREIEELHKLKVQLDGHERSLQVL

[4] = biological target: T1, STIM1 together with Orai3; experiment: Whole-cell patch-clamp CRAC current in cells coexpressing STIM1 and Orai3; format: cell-based
Orai3 [5] = biological target: T2, Orai3 (Homo sapiens, UniProt Q9BRQ5); experiment: Current recording, HEK293 cells expressing Orai3 alone; format: cell-based; settings: 100 μM, with or without 360 nm light
Orai1 [6] = biological target: T3, Orai1 (Homo sapiens, UniProt Q96D31); format: cell-based; settings: Orai1 alone, 100 μM, with or without 360 nm light
Target sequence in this assay (Q96D31 whole entry): as the sequence (Q96D31 whole entry) above

Orai1 V102A = Orai1 V102A (Homo sapiens, UniProt Q96D31, V102A); experiment: Current recording, constitutively open Orai1 V102A mutant; format: cell-based; settings: 10 μM
Sequence of Orai1 V102A (Q96D31 whole entry V102A, the tested form may be a part): as the sequence (Q96D31 whole entry) above, with V102A counted along it
How it was run: (§1)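 Whole-cell currents were recorded from cells expressing the Orai1 mutant or the chimera (the chimera with STIM1). Cells were superfused with extracellular solution containing 10 mM Ca2+, with or without 10 μM test compound or 10 μM La3+. During recording, cells were kept dark or illuminated at the indicated wavelengths. Time courses and I-V plots were collected.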

Orai1 P245L = Orai1 P245L (Homo sapiens, UniProt Q96D31, P245L); experiment: Current recording, constitutively open Orai1 P245L mutant; format: cell-based; settings: 10 μM
Sequence of Orai1 P245L (Q96D31 whole entry P245L): as the sequence (Q96D31 whole entry) above, with P245L counted along it
How it was run: as §1

[7] = system: O3N–O1C chimeric Orai channel; experiment: Current recording, STIM1 with chimeric O3N–O1C channel; format: cell-based; settings: 10 μM
How it was run: as §1

[8] = system: O1N–O3C chimeric Orai channel; experiment: Current recording, STIM1 with chimeric O1N–O3C channel; format: cell-based; settings: 10 μM
How it was run: as §1

SOCE in HEK293 cells = experiment: Ca2+ imaging of SOCE in HEK293 cells; format: cell-based; settings: 100 μM, 1 mM Ca2+, TG
Orai1 [9] = biological target: T3, Orai1; experiment: Ca2+ imaging of SOCE, Orai TKO HEK293 cells expressing STIM1 and Orai1; format: cell-based; settings: 100 μM, dark
Target sequence in this assay (Q96D31 whole entry): as the sequence (Q96D31 whole entry) above
Target sequence in this assay (Q13586 23-685 partner): as the sequence (Q13586 23-685 partner) above

Orai2 = Orai2 (Homo sapiens, UniProt Q96SN7); experiment: Ca2+ imaging of SOCE, Orai TKO HEK293 cells expressing STIM1 and Orai2; format: cell-based; settings: 100 μM, dark
Sequence of Orai2 (Q96SN7 whole entry): as the sequence (Q96SN7 whole entry) above

Orai3 [10] = biological target: T2, Orai3; experiment: Ca2+ imaging of SOCE, Orai TKO HEK293 cells expressing STIM1 and Orai3; format: cell-based; settings: 100 μM, dark
InsP3R = experiment: Ca2+ imaging of IP3-mediated ER Ca2+ release in STIM DKO cells; format: cell-based; settings: 100 μM
How it was run: (§2)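 Cells were loaded with 5 μM Cal-590 in Ringer's solution for 60 min, excited at 560 nm, and imaged every 3 or 10 s. Each experiment recorded 10 to 97 cells, and their responses were averaged. The Ca2+ change after activating each transport mechanism with 100 μM test compound present was normalized to the change in DMSO-treated control cells.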

TRPC3 = TRPC3 (Homo sapiens, UniProt Q13507); experiment: Ca2+ imaging of TRPC3-mediated Ca2+ influx in STIM DKO cells; format: cell-based; settings: 100 μM
Sequence of TRPC3 (Q13507 whole entry, species assumed): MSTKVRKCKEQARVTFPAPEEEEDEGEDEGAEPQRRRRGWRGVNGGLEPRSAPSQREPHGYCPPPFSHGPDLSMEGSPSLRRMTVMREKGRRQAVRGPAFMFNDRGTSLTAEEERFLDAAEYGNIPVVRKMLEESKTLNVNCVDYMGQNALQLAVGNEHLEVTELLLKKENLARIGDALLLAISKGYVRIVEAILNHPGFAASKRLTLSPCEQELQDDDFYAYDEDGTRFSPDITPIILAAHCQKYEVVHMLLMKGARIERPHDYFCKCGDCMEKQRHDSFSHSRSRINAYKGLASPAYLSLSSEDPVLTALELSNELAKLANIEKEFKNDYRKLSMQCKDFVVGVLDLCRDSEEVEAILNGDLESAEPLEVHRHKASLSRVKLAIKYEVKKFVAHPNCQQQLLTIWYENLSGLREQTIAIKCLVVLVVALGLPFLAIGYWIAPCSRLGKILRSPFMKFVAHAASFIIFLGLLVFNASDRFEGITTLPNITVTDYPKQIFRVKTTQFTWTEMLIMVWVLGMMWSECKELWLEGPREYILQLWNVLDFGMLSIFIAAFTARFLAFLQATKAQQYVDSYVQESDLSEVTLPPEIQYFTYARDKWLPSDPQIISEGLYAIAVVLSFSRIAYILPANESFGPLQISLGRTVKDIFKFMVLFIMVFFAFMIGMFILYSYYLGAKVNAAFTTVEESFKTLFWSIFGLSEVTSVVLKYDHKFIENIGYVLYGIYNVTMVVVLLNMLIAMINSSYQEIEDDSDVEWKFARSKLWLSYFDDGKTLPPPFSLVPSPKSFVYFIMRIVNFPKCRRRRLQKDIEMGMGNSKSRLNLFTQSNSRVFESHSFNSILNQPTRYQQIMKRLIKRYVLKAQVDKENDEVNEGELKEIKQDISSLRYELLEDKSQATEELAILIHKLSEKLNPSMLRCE
How it was run: as §2

TRPC6 = TRPC6 (Homo sapiens, UniProt Q9Y210); experiment: Ca2+ imaging of TRPC6-mediated Ca2+ influx in STIM DKO cells; format: cell-based; settings: 100 μM
How it was run: as §2

TRPV1 = TRPV1 (Homo sapiens, UniProt Q8NER1); experiment: Ca2+ imaging of TRPV1-mediated Ca2+ influx in STIM DKO cells; format: cell-based; settings: 100 μM
Sequence of TRPV1 (Q8NER1 whole entry, species assumed): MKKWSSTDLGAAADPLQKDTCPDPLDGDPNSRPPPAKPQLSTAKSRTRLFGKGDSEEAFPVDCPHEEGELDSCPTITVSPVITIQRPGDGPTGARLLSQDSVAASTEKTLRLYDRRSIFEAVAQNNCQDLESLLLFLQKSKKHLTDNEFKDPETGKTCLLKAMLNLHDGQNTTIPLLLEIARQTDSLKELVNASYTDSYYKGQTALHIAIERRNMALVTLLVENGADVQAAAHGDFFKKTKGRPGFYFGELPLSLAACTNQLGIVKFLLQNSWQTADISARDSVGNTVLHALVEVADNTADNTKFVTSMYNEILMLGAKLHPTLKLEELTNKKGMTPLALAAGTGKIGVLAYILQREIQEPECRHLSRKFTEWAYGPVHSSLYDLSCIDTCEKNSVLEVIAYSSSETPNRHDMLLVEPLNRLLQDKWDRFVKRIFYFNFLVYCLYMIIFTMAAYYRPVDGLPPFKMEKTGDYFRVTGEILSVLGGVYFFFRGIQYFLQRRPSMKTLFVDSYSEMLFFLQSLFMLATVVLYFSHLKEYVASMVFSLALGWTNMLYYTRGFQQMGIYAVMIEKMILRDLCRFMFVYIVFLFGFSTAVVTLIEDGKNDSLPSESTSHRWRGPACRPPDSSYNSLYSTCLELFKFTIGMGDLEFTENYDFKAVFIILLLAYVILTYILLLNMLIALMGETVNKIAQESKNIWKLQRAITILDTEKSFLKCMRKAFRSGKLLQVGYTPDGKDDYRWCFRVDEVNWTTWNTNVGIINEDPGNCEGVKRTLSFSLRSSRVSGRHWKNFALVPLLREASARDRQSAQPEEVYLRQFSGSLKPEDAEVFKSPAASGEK
How it was run: as §2

NCX1 = NCX1 (Homo sapiens, UniProt P32418); experiment: Ca2+ imaging of reverse Na+/Ca2+ exchange in cells overexpressing NCX1; format: cell-based
Sequence of NCX1 (P32418 36-973): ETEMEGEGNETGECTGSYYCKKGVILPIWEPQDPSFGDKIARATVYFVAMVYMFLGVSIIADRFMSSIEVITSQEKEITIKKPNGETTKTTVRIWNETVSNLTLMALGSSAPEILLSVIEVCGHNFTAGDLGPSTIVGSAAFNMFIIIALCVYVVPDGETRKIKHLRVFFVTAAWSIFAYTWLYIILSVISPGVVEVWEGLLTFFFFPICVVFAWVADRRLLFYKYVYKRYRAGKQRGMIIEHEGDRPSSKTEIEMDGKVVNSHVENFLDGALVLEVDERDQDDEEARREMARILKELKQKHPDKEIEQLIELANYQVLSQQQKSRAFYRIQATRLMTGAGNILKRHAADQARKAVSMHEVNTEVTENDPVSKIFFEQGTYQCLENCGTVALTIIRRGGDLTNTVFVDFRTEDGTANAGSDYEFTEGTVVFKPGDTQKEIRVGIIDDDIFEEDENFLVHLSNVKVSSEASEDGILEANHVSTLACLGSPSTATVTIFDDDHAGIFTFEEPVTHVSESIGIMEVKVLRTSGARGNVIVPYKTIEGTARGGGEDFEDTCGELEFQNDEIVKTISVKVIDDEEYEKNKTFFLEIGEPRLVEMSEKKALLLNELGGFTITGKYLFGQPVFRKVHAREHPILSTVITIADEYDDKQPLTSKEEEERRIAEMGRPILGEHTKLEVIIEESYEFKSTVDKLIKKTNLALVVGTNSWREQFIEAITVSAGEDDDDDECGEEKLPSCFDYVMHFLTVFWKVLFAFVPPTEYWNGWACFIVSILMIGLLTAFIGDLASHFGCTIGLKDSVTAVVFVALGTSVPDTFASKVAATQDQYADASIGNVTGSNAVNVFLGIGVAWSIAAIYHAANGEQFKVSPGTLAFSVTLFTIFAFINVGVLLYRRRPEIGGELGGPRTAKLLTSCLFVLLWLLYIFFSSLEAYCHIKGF
How it was run: as §2

STIM1 = STIM1 (Homo sapiens, UniProt Q13586); experiment: TIRFM of STIM1 clustering at ER–PM junctions; format: cell-based; settings: 100 μM, after ER Ca2+ depletion with TG
Sequence of STIM1 (Q13586 23-685, species assumed): as the sequence (Q13586 23-685 partner) above
How it was run: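 TIRFM used a 100× (N.A. 1.49) objective. STIM1-mCherry cells were held in zero-Ca2+ solution with 400 nM thapsigargin for 10 min, then received 100 μM test compound and were imaged before and 20 min after. Orai1-EGFP/STIM1-mCherry cells were preincubated with 100 μM compound in zero Ca2+ and imaged before and 10 min after adding 400 nM thapsigargin.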

[11] = system: NFAT transcription in Jurkat NFAT-P/Luciferase (JNL) cells; experiment: NFAT-dependent luciferase assay in JNL cells; format: cell-based, human; settings: 100 μM
[12] = system: EMT6-GFP murine breast cancer cells; experiment: Pulmonary metastatic assay; format: in vivo, mouse
How it was run: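 EMT6-GFP cells were treated for 1 h with 1% DMSO or 200 µM test compound, with or without 10 s of 365 nm light (16 mW/cm²) at 0, 30 and 60 min. They were then washed and injected into the tail vein of 8-wk BALB/c mice (5 × 10⁴ cells). After 20 min, lungs were perfused, agarose-inflated and cut into 1–2 mm slices. Slices were cultured 7 d at 37 °C, and GFP⁺ colonies counted (3 slices/mouse, 5 mice/group). GFP⁺ cell percentage was then measured by flow cytometry.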

SOCE in TG neurons = experiment: Ca2+ imaging of SOCE in cultured trigeminal ganglion neurons; format: cell-based, mouse; settings: 100 μM
How it was run: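 Mouse trigeminal ganglion neurons were acutely dissociated, cultured and loaded with Cal-590. They were held for 10 min in Ca2+-free solution with 1 μM thapsigargin, with or without 100 μM test compound. SOCE was then induced by superfusion with 0.5 mM Ca2+, without or with 360 nm illumination. Fluorescence time courses came from n = 71 to 179 cells per group.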

[13] = system: capsaicin-induced nocifensive behavior; experiment: Capsaicin-induced forelimb eye wiping test; format: in vivo, mouse
How it was run: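 Male C57BL/6JOLAHSD mice (3–4 wk, 5–6 per group) were handled for 2 d and habituated to the cage for 10 min. A 10-μL drop went to the right eye: vehicle (0.1% ethanol in SES), 1 μM capsaicin, 100 μM test compound, or capsaicin plus compound. Forelimb wipes were counted for 5 min, starting 5 min after dosing. Where used, 365 nm light (16 mW/cm², 3 cm, 60 s) was given and counting began 5 min later. Light alone was also tested.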

[14] = Trans:cis isomer ratio by 1H NMR; format: physicochemical
[15] = Photostability under repeated illumination; format: physicochemical; settings: eight cycles 365/520 nm, 1% DMSO in PBS
How it was run: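 Test compound at 26 μM in 1% DMSO/PBS was exposed to eight cycles of alternating 5-min 365 nm and 520 nm LED illumination. Absorbance at 329 nm was recorded throughout.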

[16] = cells treated with 200 μM, no illumination

SMILES: O=C(Nc1ccn(Cc2ccc(O)cc2C(F)(F)F)n1)c1c(F)cccc1F [GSK7975A]
Sensitivity of Orai3 current [1]: sensitive

Control of channel activity when infused into the cytosol via the patch pipette ([2]; 0.5 mM in pipette solution): failed to do so
Ki ([2]; Ki, dose-inhibition analysis, HEK293 STIM1+Orai1, LOCI-1 n = 3, LOCI-2 n = 4): 5.5 ± 0.26 µM
Restoration of inhibited current by 360 nm light ([2]; LOCI-1 10 μM, LOCI-2 10 μM, 2-APB 100 μM): fully restored
Ki [3]: 15.5 ± 1.8 µM
Ki [4]: 131 ± 24 µM
inhibition at 100 µM ([4]; read-out: Average inhibition of Orai3 activity): ~35%
Current change on application (Orai3 [5]): did not induce a notable current change
Current change on application (Orai1 [6]): did not induce a notable current change
Effect on Orai1 V102A current (Orai1 V102A): negligible effect
Effect on Orai1 P245L current (Orai1 P245L): strongly inhibited
Effect on SOCE mediated by Orai1 (Orai1 [9]): strongly inhibits
Effect on SOCE mediated by Orai2 (Orai2): strongly inhibits
Effect on SOCE mediated by Orai3 (Orai3 [10]): not
Effect on TRPC3-mediated Ca2+ influx (TRPC3): did not affect
Effect on TRPC6-mediated Ca2+ influx (TRPC6): did not affect
Effect on TRPV1-mediated Ca2+ influx (TRPV1): did not affect
TRPV1 activity in presence of cis or trans conformations (TRPV1; HEK293 STIM DKO cells expressing TRPV1): unchanged
Effect on sodium–calcium exchange activity (NCX1): did not inhibit
Effect on clustering of STIM1 in puncta at ER–PM junctions (STIM1): did not affect
Trans isomer content, dark-adapted [14]: 94%
Photofatigue on repeated illumination [15]: without significant photofatigue
SMILES: OB(O)c1ccc(/N=N/c2ccccc2)cc1 [LOCI-1]
Effect on O3N–O1C channel current [7]: small and inconsistent effect
Effect on O1N–O3C channel current [8]: strongly inhibited
Effect on SOCE (SOCE in HEK293 cells): inhibited
Effect on IP3-mediated Ca2+ release (InsP3R): did not affect
Inhibition of NFAT transcription ([11]; 16 h, in the dark): more than 80%
NFAT transcription after 365 nm light ([11]; two pulses of 365 nm light): fully restore transcription to control levels
GFP-positive cancer cells in lung tissue ([12]; cells treated with 200 μM and 365 nm illumination): ~1.3%
GFP-positive cancer cells in lung tissue [12, 16]: ~0.65%
Number of metastatic colonies vs DMSO [12, 16]: significantly fewer metastatic colonies
Effect on SOCE in TG neurons (SOCE in TG neurons): inhibited
Eye wiping response, applied alone ([13]; 100 μM alone, topical to eye): neither LOCI-1 nor 365 nm light elicits an appreciable nocifensive behavior
Inhibitory effect on eye wiping after a pulse of 365 nm light ([13]; 100 μM with 1 μM capsaicin, 365 nm 60 s): fully reversed
Eye wiping response, cotreatment with capsaicin ([13]; 100 μM with 1 μM capsaicin, topical to eye, vs capsaicin alone): significantly lower responses

SMILES: O=C(Nc1ccn(Cc2ccccc2Oc2ccccc2)n1)c1c(F)cccc1F [GSK5503A]
Sensitivity of Orai3 current [1]: sensitive
